# ChEMBL document CHEMBL3588824, “Bioactive Diterpenoids from the Leaves of Callicarpa macrophylla” (J Nat Prod, 2015)
# Activity calls are given as the source filed them. The calls are words filed in the database; no cut-off is given here.
# Legend:
# PC-12 [1] = experiment: Stimulation of nerve growth factor-mediated neurite outgrowth in rat PC12 cells incubated for 96 hrs in presence of 20 ng/ml NGF by phase contrast microscopy; type: functional, cell-based
# In short: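 PC12 cells (DMEM, 5% FBS, 5% HS, 37 °C, 5% CO2) were detached with 1 mM EGTA/PBS for 15 min and seeded on poly-L-lysine at 3 × 10^4 cells/well. After 24 h they got test medium (1% FBS, 1% HS, 20 ng/mL NGF, graded compound levels) for 96 h. Cells were scored by phase contrast (neurite ≥ soma diameter) as % neurite-bearing; triplicates; EC50 by regression.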
# PC-12 [2] = experiment: Stimulation of neurite outgrowth in rat PC12 cells incubated for 96 hrs in absence of 20 ng/ml NGF by phase contrast microscopy; type: functional, cell-based
# [3] = Rattus norvegicus, PC-12, 96 h, read-out: EC50
SMILES,EC50 (PC-12 [1]; pc-12),Activity (PC-12 [2]),EC50 (PC-12 [1]; [3]) [µM]
C=C[C@@]1(C)CCC2=C(C1)[C@H](OC)C[C@H]1[C@](C)(CO)CCC[C@]21C,Not Active,inactive,
C=C[C@@]1(C)CC[C@H]2C(=CC[C@H]3[C@](C)(CO)CCC[C@]23C)[C@H]1O,,,7.6
CC(C)c1ccc2c(c1)C(=O)C[C@H]1[C@](C)(C(=O)O)CCC[C@]21C,Not Active,inactive,
CC(C)c1ccc2c(c1)[C@H](O)C[C@H]1[C@](C)(C(=O)O)CCC[C@]21C,Not Active,inactive,
C=C[C@@]1(C)CC[C@H]2C(=CC[C@@H]3[C@]2(C)CCC[C@@]3(C)C(=O)O)[C@H]1O,,,16
CC1(C)C(=O)CC[C@]2(C)[C@@H]1CC[C@]13C[C@@H](CC[C@H]12)[C@](O)(CO)C3,,,19.7
CC(C)[C@@]12C=C3[C@@H](O)C[C@@H]4[C@@](C)(C(=O)O)CCC[C@@]4(C)[C@]3(CC1)OO2,,,10.6
C=C[C@@]1(C)CCC2=C(C1)[C@H](OC)C[C@H]1[C@](C)(C(=O)O)CCC[C@]21C,Not Active,inactive,
C=C1CC[C@H]2C(C)(C)C(=O)CC[C@]2(C)[C@H]1CC/C(C)=C/C(=O)O,,,6
CC(C)[C@]12CC[C@@]34O[C@@]3(CC[C@H]3[C@](C)(C(=O)O)CCC[C@@]34C)[C@H]1O2,Not Active,inactive,
C=C[C@@]1(C)CC[C@H]2C(=CC[C@@H]3[C@]2(C)CCC[C@@]3(C)O)[C@H]1O,Not Active,inactive,
CC(C)[C@@]12CC[C@@]3(CC[C@H]4[C@](C)(C(=O)O)CCC[C@]4(C)C3=O)[C@@H]1O2,,,> 30
C=C(C)c1ccc2c(c1)CC[C@H]1[C@](C)(C(=O)O)CCC[C@]21C,,,> 30
CC(=O)OC[C@]1(O)C[C@]23CC[C@@H]4C(C)(C)C(=O)CC[C@@]4(C)[C@@H]2CC[C@@H]1C3,,,11
